Source: PubChem BioAssay
Results filed as inconclusive are left out. Activity calls are given as the source filed them.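 How the source made its calls, unless noted: active means RAM network inhibition above 8.4% in each of two replicates, 3 SD over the compound average; inconclusive means above 8.4% inhibition in only one replicate; inactive means 8.4% inhibition or less in each replicate.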

Legend:
[1] = OD615 S. cerevisiae growth inhibition, permissive medium, pilot counter-assay, permissive growth control for S. cerevisiae lifespan shortening project (AID 705;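 active means growth inhibition above 25% in both replicates, a cutoff set 3 SD above the mean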); conditions: OD615, 24 h, at 10 µM, stronger effect = higher value
How it was run: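 System – S. cerevisiae with engineered DeaD lifespan system · Buffer or medium – SC raffinose/galactose permissive medium · Schedule – cells pre-grown 4 h, then 24 h compound exposure, 30 °C humidified · Technique – culture turbidity as optical density at 615 nm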

[2] = Restrictive medium S. cerevisiae growth inhibition, OD615, pilot screen of yeast lifespan reduction project, restrictive growth control (AID 706;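 active means growth inhibition above a set limit, 3 SD over mean compound inhibition, in both replicates, cut at about 43% in these data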;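 further: modified DeaD lifespan yeast strain shifted to restrictive glucose medium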); conditions: OD615, 48 h, at 10 µM, stronger effect = higher value
How it was run: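 Material: engineered S. cerevisiae DeaD strain / Medium: glucose-based CSMM-D restrictive medium / Compound: single dose of 10 µM compound final, 0.25% DMSO / Timing: 4 h pre-incubation, 48 h exposure at 30 °C / Technique: OD615 absorbance reading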

[3] = viability gain of MRP-1-high H69AR cells under doxorubicin, pilot screen, MRP-1 activator project, CellTiter-Glo, duplicate (AID 807;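 active means viability increase at or above a cutoff of the median across tested compounds plus 3 SD, cut at about 8.5% in these data, passing the limit was not always enough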;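 further: compound pretreatment 18-22 h then 72 h combined with doxorubicin; 0% = doxorubicin alone and 100% = vehicle without doxorubicin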); conditions: H69AR viability with doxorubicin, CellTiter-Glo luminescence; at 10 µM; stronger effect = higher value
[4] = growth suppression of beta-catenin knockout HCT116, pilot screen, human colon tumor cells (AID 823;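 active means cell viability at or below a set limit in both duplicate runs, the limit being the all-compound median minus 4 SD, cut at about 23% in these data, passing the limit was not always enough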;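 further: 0% = wells killed by 20 µM Hyamine and 100% = untreated DMSO cell wells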); conditions: CellTiter-Glo, 60 h, at 10 µM, stronger effect = lower value
[5] = growth suppression of PTEN-deleted HCT116, pilot screen, cell-based, HCT116 clonal line, CellTiter-Glo (AID 824;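 active means viability at or below 27.92% in each of two runs, the all-compound median minus 4 SD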;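 further: 0% = 20 µM Hyamine control and 100% = vehicle cell control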); conditions: 60 h, at 10 µM, stronger effect = lower value
[6] = inhibitors of the yeast RAM network, pilot screen, dse1pr::URA3 reporter, 5-FOA selection (AID 869;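 active means inhibition over a set limit, the all-compound mean plus 3 SD, in both replicate runs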;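 further: 0% = DMSO wells with no growth and 100% = 10 µM 1-NA-PP1 with full growth; RAM network block rescues cells from 5-FOA so hits raise OD615 growth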); conditions: S. cerevisiae dse1pr::URA3 5-FOA growth, OD615, 2 d; at 10 µM; stronger effect = higher value; strain carries analog-sensitive mutant Cbk1 kinase
[7] = RAM signaling pathway blockade in yeast – S. cerevisiae, Pdr1DBD-CYC8 efflux-inhibited sensitized strain, primary screen (AID 1298);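 further: 0% = DMSO untreated cells without growth and 100% = 10 µM 1-NA-PP1 full growth; higher means more yeast growth rescued from 5-FOA killing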; conditions: S. cerevisiae cbk1-as DSE1-URA3 strain, 5-FOA growth OD615, 2 d; at 50 µM; stronger effect = higher value

Cn1c(CSc2nc3ccccc3s2)n[nH]c1=S
inactive: growth inhibition [1] -6.41% | growth inhibition [2] 1.9% | viability increase [3] -3.16% | viability [4] 96.9% | viability [5] 94.6% | inhibition [6] 0.23% | RAM network inhibition [7] 0.95%

Brc1cccc(-c2nnc3sc(CNC4CCCC4)cn23)c1
inactive: growth inhibition [1] -6.88% | growth inhibition [2] 5.62% | viability increase [3] -0.97% | viability [4] 95.7% | viability [5] 89.6% | inhibition [6] 1.56% | RAM network inhibition [7] 3.26%

O=C1c2ccccc2C(=O)N1CCc1nc2ccccc2c(=O)n1CCCn1ccnc1
inactive: growth inhibition [1] -3.21% | growth inhibition [2] 11% | viability increase [3] -2.41% | viability [4] 95.5% | viability [5] 97% | inhibition [6] 2.01% | RAM network inhibition [7] 2.2%

CCN(CC)c1ccc(NC(=O)COc2ccc(C)cc2)cc1
inactive: growth inhibition [1] -8.23% | growth inhibition [2] -15.4% | viability increase [3] 0.42% | viability [4] 93.6% | viability [5] 85.3% | inhibition [6] 0.255% | RAM network inhibition [7] 0.45%

COc1ccccc1NC(=O)c1cccc(S(=O)(=O)N2CCOCC2)c1
inactive: growth inhibition [1] 7.87% | growth inhibition [2] 0.14% | viability increase [3] -0.79% | viability [4] 103% | viability [5] 96.7% | inhibition [6] 2.99% | RAM network inhibition [7] 0.68%

CCOC(=O)c1ccc(N2C(=O)c3n[nH]c(C)c3C2c2ccccn2)cc1 (stereo not drawn)
inactive: growth inhibition [1] 0.375% | growth inhibition [2] 3.62% | viability increase [3] 0.57% | viability [4] 108% | viability [5] 114% | inhibition [6] 0.195% | RAM network inhibition [7] 3.09%

COC(=O)c1sc(NC(=O)C2CCCCC2C(=O)O)c(C(=O)OC)c1C (stereo not drawn)
inactive: growth inhibition [1] -5.95% | growth inhibition [2] 0.13% | viability increase [3] -2.78% | viability [4] 104% | viability [5] 94.6% | inhibition [6] 2.49% | RAM network inhibition [7] 6.27%

COc1ccc(-c2nc(Cn3c(SCc4cccc(F)c4)nc4ccncc43)c(C)o2)cc1OC
inactive: growth inhibition [1] 4.55% | growth inhibition [2] 30.2% | viability increase [3] -3.1% | viability [4] 69.9% | viability [5] 60.1% | inhibition [6] 1% | RAM network inhibition [7] 3.81%

Cc1ccc(Cn2nnc3c(=O)n(Cc4ccccc4C)cnc32)cc1
inactive: growth inhibition [1] 1.6% | growth inhibition [2] -5.54% | viability increase [3] -2.98% | viability [4] 92.7% | viability [5] 82.3% | inhibition [6] 1.68% | RAM network inhibition [7] 8.59%

O=C(NCC1CCCO1)c1nnc(Cc2ccc(F)cc2)o1 (stereo not drawn)
inactive: growth inhibition [1] -12.6% | growth inhibition [2] 10.5% | viability increase [3] -0.18% | viability [4] 98.4% | viability [5] 99.4% | inhibition [6] 0.085% | RAM network inhibition [7] 1.47%

CCOC(=O)NCc1ccc2[nH]c(C)cc2c1
inactive: growth inhibition [1] -16.1% | growth inhibition [2] -9.38% | viability increase [3] -1.52% | viability [4] 94.5% | viability [5] 97.1% | inhibition [6] -0.465% | RAM network inhibition [7] 4.71%

CCOc1ccc(C2c3c(oc4ccccc4c3=O)C(=O)N2c2ccccn2)cc1OC (stereo not drawn)
inactive: growth inhibition [1] -15.4% | growth inhibition [2] -25.5% | viability increase [3] -4.13% | viability [4] 92.3% | viability [5] 96.2% | inhibition [6] 1.44% | RAM network inhibition [7] 1.32%

O=C(NC1CCCCC1)N1CCCCCC1
inactive: growth inhibition [1] 1.12% | growth inhibition [2] -18% | viability increase [3] -0.52% | viability [4] 96.6% | viability [5] 97.5% | inhibition [6] 0.64% | RAM network inhibition [7] 3.56%

CCCCC(CC)CNC(=O)c1[nH]c(C)c(C(C)=O)c1C (stereo not drawn)
inactive: growth inhibition [1] 9.77% | growth inhibition [2] -2.26% | viability increase [3] -1.78% | viability [4] 41.7% | viability [5] 63.8% | inhibition [6] 1.91% | RAM network inhibition [7] 1.29%

Cn1c(C(=O)N2CCC(C(=O)N3CCOCC3)CC2)cc2sccc21
inactive: growth inhibition [1] -9.67% | growth inhibition [2] -7.13% | viability increase [3] 1.85% | viability [4] 98.7% | viability [5] 98.8% | inhibition [6] 0.59% | RAM network inhibition [7] 0.9%

CC(NC(=O)C1CCCN(S(=O)(=O)c2cnc[nH]2)C1)c1ccccc1 (stereo not drawn)
inactive: growth inhibition [1] 2.1% | growth inhibition [2] 2.4% | viability increase [3] -0.99% | viability [4] 98.3% | viability [5] 97.4% | inhibition [6] -0.19% | RAM network inhibition [7] -0.35%

O=C(COC(=O)c1ccc(Br)c(S(=O)(=O)N2CCOCC2)c1)NCC1CCCO1 (stereo not drawn)
inactive: growth inhibition [1] -1.59% | growth inhibition [2] -5.15% | viability increase [3] -2.27% | viability [4] 100% | viability [5] 101% | inhibition [6] 3.08% | RAM network inhibition [7] 4.66%

CCOC(=O)c1ccc(Nc2nnc(C(C)(C)C)c(=O)[nH]2)cc1
inactive: growth inhibition [1] -18.6% | growth inhibition [2] -21.9% | viability increase [3] -7.93% | viability [4] 49.6% | viability [5] 43.7% | inhibition [6] 0.35% | RAM network inhibition [7] 2.06%

Cc1cc(NC(=O)CSc2nnc(Cn3c(=O)sc4ccccc43)n2-c2ccccc2C)no1
inactive: growth inhibition [1] -0.97% | growth inhibition [2] -2.43% | viability increase [3] -1.05% | viability [4] 89% | viability [5] 87% | inhibition [6] 1.27% | RAM network inhibition [7] 7.59%

CCOC(=O)c1[nH]c2cc(OC)c(OC)cc2c1NC(=O)c1ccc2c(c1)OCO2
inactive: growth inhibition [1] -7.63% | growth inhibition [2] -10.9% | viability increase [3] -1.41% | viability [4] 102% | viability [5] 101% | inhibition [6] 2.13% | RAM network inhibition [7] 7.33%

Cc1cc(C)c(S(=O)(=O)N2CCN(C)CC2)c(C)c1
inactive: growth inhibition [1] -9.57% | growth inhibition [2] -13.9% | viability increase [3] 1.1% | viability [4] 101% | viability [5] 101% | inhibition [6] 0.885% | RAM network inhibition [7] 1.78%

O=C(c1ccccc1)c1ccc(N2CCCC2)cc1
inactive: growth inhibition [1] -1.86% | growth inhibition [2] 7.65% | viability increase [3] -2.59% | viability [4] 93% | viability [5] 96.4% | inhibition [6] 1.23% | RAM network inhibition [7] 1.03%

O=C(Cn1ncc2c1-c1ccccc1OC2)Nc1nc2ccccc2s1
inactive: growth inhibition [1] -6.12% | growth inhibition [2] 18.7% | viability increase [3] -6.71% | viability [4] 93.9% | viability [5] 84.5% | inhibition [6] 0.785% | RAM network inhibition [7] -2.15%

CCn1c2c(c3cc(Cl)ccc31)CCCC2=O
inactive: growth inhibition [1] -8.81% | growth inhibition [2] -10.1% | viability increase [3] -0.32% | viability [4] 96% | viability [5] 97.8% | inhibition [6] 0.915% | RAM network inhibition [7] 4.07%
